Experimental data taken from ChEMBL document CHEMBL3352173, “Optimization of pyrrolamide topoisomerase II inhibitors toward identification of an antibacterial clinical candidate (AZD5099)” (J Med Chem, 2014).
≈ marks a conversion by molar mass, not a printed value.

Experiments:
Haemophilus influenzae = assay: Antimicrobial activity against Haemophilus influenzae by broth microdilution/CLSI method; type: functional; settings: Haemophilus influenzae; read-out: MIC
DNA gyrase subunit B = DNA gyrase subunit B (Staphylococcus aureus, UniProt P0A0K8); assay: Inhibition of ATPase activity of Staphylococcus aureus GyrB
How it was run: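 IC50 was determined against S. aureus GyrB in the routine screening assay. The enzyme concentration limits resolution below 10 nM.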

Streptococcus pneumoniae = assay: Antibacterial activity against Streptococcus pneumoniae by broth microdilution/CLSI method; type: functional
Staphylococcus aureus [1] = assay: Antimicrobial activity against methicillin-sensitive Staphylococcus aureus by broth microdilution/CLSI method; type: functional
Moraxella catarrhalis = assay: Antimicrobial activity against Moraxella catarrhalis by broth microdilution/CLSI method; type: functional
Escherichia coli [2] = assay: Antimicrobial activity against wild-type Escherichia coli Eco523 by broth microdilution/CLSI method; type: functional; settings: Escherichia coli, Eco523; read-out: MIC
Escherichia coli [3] = assay: Antimicrobial activity against Escherichia coli tolC- by broth microdilution/CLSI method; type: functional; settings: Escherichia coli; read-out: MIC
[4] = Octanol-phosphate buffer distribution coefficient, log D of the compound at pH 7.4 by shake flask method; type: physicochemical
[5] = Percentage unbound in human plasma; type: ADME, cell-free
Staphylococcus aureus [6] = assay: Antimicrobial activity against methicillin, quinolone-resistant Staphylococcus aureus by broth microdilution/CLSI method; type: functional; settings: Staphylococcus aureus; read-out: MIC
Streptococcus pyogenes = assay: Antimicrobial activity against Streptococcus pyogenes by broth microdilution/CLSI method; type: functional
[7] = Solubility of the compound; type: physicochemical
[8] = Streptococcus pneumoniae, read-out: MIC
[9] = Staphylococcus aureus, read-out: MIC
[10] = Moraxella catarrhalis, read-out: MIC

DNA gyrase subunit B, sequence (P0A0K8 whole entry): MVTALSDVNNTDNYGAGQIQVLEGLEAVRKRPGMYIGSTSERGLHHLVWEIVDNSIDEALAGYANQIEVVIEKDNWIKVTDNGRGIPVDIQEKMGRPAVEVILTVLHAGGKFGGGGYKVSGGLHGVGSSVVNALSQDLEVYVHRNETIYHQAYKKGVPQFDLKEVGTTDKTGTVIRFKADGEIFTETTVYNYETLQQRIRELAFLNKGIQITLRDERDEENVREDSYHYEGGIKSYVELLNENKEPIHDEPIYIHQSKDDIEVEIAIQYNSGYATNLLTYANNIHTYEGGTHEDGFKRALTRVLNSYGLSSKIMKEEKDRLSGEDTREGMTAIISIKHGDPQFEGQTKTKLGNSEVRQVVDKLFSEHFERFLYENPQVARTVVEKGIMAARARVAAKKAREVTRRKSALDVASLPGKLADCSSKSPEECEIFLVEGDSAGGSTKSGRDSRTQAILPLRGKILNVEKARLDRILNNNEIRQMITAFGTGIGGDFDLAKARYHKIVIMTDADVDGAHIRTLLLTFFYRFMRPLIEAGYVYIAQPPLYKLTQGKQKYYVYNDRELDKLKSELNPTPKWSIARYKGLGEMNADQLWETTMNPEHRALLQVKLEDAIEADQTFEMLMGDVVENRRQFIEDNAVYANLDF

Row | SMILES | MIC (Haemophilus influenzae) [µg/mL] | IC50 (DNA gyrase subunit B) [nM] | MIC (Streptococcus pneumoniae; [8]) [µg/mL] | MIC (Staphylococcus aureus [1]; [9]) [µg/mL] | MIC (Moraxella catarrhalis; [10]) [µg/mL] | MIC (Escherichia coli [2]) [µg/mL] | MIC (Escherichia coli [3]) [µg/mL] | logD [4] | fraction unbound [5] | MIC (Streptococcus pneumoniae) [µg/mL] | MIC (Staphylococcus aureus [1]) [µg/mL] | MIC (Staphylococcus aureus [6]) [µg/mL] | MIC (Moraxella catarrhalis) [µg/mL] | MIC (Streptococcus pyogenes) [µg/mL] | solubility [7] [µM]
1 | COCCO[C@H]1CN(c2ncc(C(=O)O)s2)CC[C@H]1NC(=O)c1[nH]c(C)c(Cl)c1Cl (racemic) | 8 (≈ 16.8 µM) | < 10 | 0.5 (≈ 1.05 µM) | > 8 | 1 (≈ 2.09 µM) | > 8 | 2 (≈ 4.19 µM) | 0.06 | 0.094 |  |  |  |  |  | 
2 | CO[C@H]1CN(c2ncc(C(=O)O)s2)CC[C@H]1NC(=O)c1[nH]c(C)c(Cl)c1Cl (relative stereo) | 0.3 (≈ 0.692 µM) | < 10 |  |  |  | > 64 | 0.35 (≈ 0.808 µM) |  |  | 0.063 (≈ 0.145 µM) | 1 (≈ 2.31 µM) | 1 (≈ 2.31 µM) | 0.076 (≈ 0.175 µM) |  | 
3 | C=CCO[C@H]1CN(c2ncc(C(=O)O)s2)CC[C@H]1NC(=O)c1[nH]c(C)c(Cl)c1Cl (racemic) | 0.5 (≈ 1.09 µM) | < 10 | < 0.063 | 0.5 (≈ 1.09 µM) | < 0.063 | > 8 | 0.13 (≈ 0.283 µM) |  |  |  |  | 1 (≈ 2.18 µM) |  | < 0.063 | 
4 | CO[C@H]1CN(c2nc(-c3ccn[nH]3)c(C(=O)O)s2)CC[C@H]1NC(=O)c1[nH]c(C)c(Cl)c1Cl | 0.5 (≈ 1 µM) | < 10 | < 0.06 | 0.5 (≈ 1 µM) | < 0.06 | 64 (≈ 128 µM) | 0.18 (≈ 0.36 µM) | 1.7 |  |  |  | 0.17 (≈ 0.34 µM) |  | < 0.06 | 740 (≈ 370 µg/mL)
5 | Cc1[nH]c(C(=O)N[C@@H]2CCN(c3ncc(C(=O)O)s3)C[C@@H]2F)c(Cl)c1Cl | 0.3 (≈ 0.712 µM) | < 10 | 0.078 (≈ 0.185 µM) | 1.3 (≈ 3.09 µM) | 0.046 (≈ 0.109 µM) | > 64 | 0.081 (≈ 0.192 µM) |  |  |  |  | 2.2 (≈ 5.22 µM) |  | 0.092 (≈ 0.218 µM) | 
6 | Cc1[nH]c(C(=O)N[C@@H]2CCN(c3ncc(C(=O)O)s3)C[C@@H]2O)c(Cl)c1Cl (racemic) | 1 (≈ 2.38 µM) | 16 | 0.5 (≈ 1.19 µM) | 16 (≈ 38.2 µM) | 4 (≈ 9.54 µM) | > 64 | 1 (≈ 2.38 µM) | -0.67 |  |  |  | 16 (≈ 38.2 µM) |  |  | 
7 | CCO[C@H]1CN(c2ncc(C(=O)O)s2)CC[C@H]1NC(=O)c1[nH]c(C)c(Cl)c1Cl (racemic) | 2 (≈ 4.47 µM) | < 10 | 0.031 (≈ 0.0693 µM) | 1 (≈ 2.24 µM) | 0.13 (≈ 0.291 µM) | > 8 | 1 (≈ 2.24 µM) | 0.67 | 0.031 |  |  | 2 (≈ 4.47 µM) |  |  | 
8 | CO[C@@H]1CN(c2ncc(C(=O)O)s2)CC[C@H]1NC(=O)c1[nH]c(C)c(Cl)c1Cl | 16 (≈ 36.9 µM) | 110 | 8 (≈ 18.5 µM) | > 64 | 2 (≈ 4.62 µM) | > 64 | 2 (≈ 4.62 µM) |  |  |  |  | > 64 |  |  | 
9 | Cc1[nH]c(C(=O)N[C@@H]2CCN(c3ncc(C(=O)O)s3)C[C@@H]2C)c(Cl)c1Cl (racemic) | 2 (≈ 4.79 µM) | 14 | 0.5 (≈ 1.2 µM) | 4 (≈ 9.59 µM) | 0.5 (≈ 1.2 µM) | > 8 | 0.5 (≈ 1.2 µM) | 0.54 | 0.023 |  |  | 4 (≈ 9.59 µM) |  |  | 
10 | CO[C@H]1CN(c2ncc(C(=O)O)s2)CC[C@@H]1NC(=O)c1[nH]c(C)c(Cl)c1Cl | > 64 | 6400 | 64 (≈ 148 µM) | > 64 | 64 (≈ 148 µM) | > 64 | 64 (≈ 148 µM) |  |  |  |  | > 64 |  |  | 
11 | Cc1[nH]c(C(=O)N[C@@H]2CCN(c3ncc(C(=O)O)s3)C[C@@H]2CO)c(Cl)c1Cl (racemic) | 16 (≈ 36.9 µM) | 18 | 8 (≈ 18.5 µM) | > 64 | 1 (≈ 2.31 µM) | > 64 | 1 (≈ 2.31 µM) | -0.42 |  |  |  | 64 (≈ 148 µM) |  |  | 
12 | Cc1[nH]c(C(=O)N[C@@H]2CCN(c3ncc(C(=O)O)s3)C[C@@H]2S(C)(=O)=O)c(Cl)c1Cl (racemic) | > 8 | < 10 | > 8 | > 8 | > 8 | > 8 | > 8 | -1.1 | 0.13 |  |  |  |  | 8 (≈ 16.6 µM) | > 1000
13 | Cc1[nH]c(C(=O)N[C@@H]2CCN(c3ncc(C(=O)O)s3)C[C@@H]2Cl)c(Cl)c1Cl (racemic) | 0.18 (≈ 0.411 µM) | < 10 | 0.044 (≈ 0.101 µM) | 0.35 (≈ 0.8 µM) | 0.11 (≈ 0.251 µM) | > 8 | 0.35 (≈ 0.8 µM) | 0.75 | 0.008 |  |  | 2 (≈ 4.57 µM) |  |  | 
14 | COC[C@H]1CN(c2ncc(C(=O)O)s2)CC[C@H]1NC(=O)c1[nH]c(C)c(Cl)c1Cl (racemic) | > 8 | 54 | 4 (≈ 8.94 µM) | > 8 | 2 (≈ 4.47 µM) | > 8 | 1 (≈ 2.24 µM) | 0.06 | 0.052 |  |  |  |  |  | 
15 | CO[C@@H]1CN(c2ncc(C(=O)O)s2)CC[C@@H]1NC(=O)c1[nH]c(C)c(Cl)c1Cl | 16 (≈ 36.9 µM) | 140 | 1 (≈ 2.31 µM) | 32 (≈ 73.8 µM) | 2 (≈ 4.62 µM) | > 64 | 8 (≈ 18.5 µM) |  |  |  |  | 32 (≈ 73.8 µM) |  |  | 
